# In PMC9477609 (Journal of Molecular Liquids, 2022):
# Experiments:
# [1] = water solubility of neat and equilibrated powders; format: physicochemical; details: for water solubility: neat and solvent-equilibrated dry powders
# [2] = cited from earlier work
# [3] = apparent thermodynamic analysis: dissolution Gibbs free energy; format: physicochemical
# Method in brief: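 Excess solid was added to the pure solvent, vortexed and sonicated, then shaken for 24 h at 300 rpm at each temperature from 298.15 to 323.15 K. Samples were centrifuged for 20 min at 8000 rpm and 25 °C. Supernatant was diluted in MeOH/water 8:2 and read by absorbance at 330 nm against a 5–35 µg/mL calibration. Mole fraction solubility was the mean of triplicates. Dissolution thermodynamics came from Van't Hoff analysis.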
# snails = details: cited from earlier work
# MDA-MB-231 = details: human breast cancer cell lines (MDA-MB-231) ref 5; cited from earlier work
# MCF-7 = details: read-out: cell proliferation inhibitor IC50; MCF-7 ref 5; cited from earlier work
# parasitic proliferation = details: cited from earlier work
# hepatitis C virus = details: cited from earlier work
# [4] = in water, PBS (pH 7.4), SGF and SIF; no reference given; cited from earlier work
compound,measurement,setting,value
O=C(Nc1ccc([N+](=O)[O-])cc1Cl)c1cc(Cl)ccc1O [NCL-DMSO],water solubility,[1],18.082 ± 0.045 µg/mL
O=C(Nc1ccc([N+](=O)[O-])cc1Cl)c1cc(Cl)ccc1O [NCL-MeOH],water solubility,[1],16.261 ± 0.082 µg/mL
C[S+](C)[O-] [dimethyl sulfoxide],log P,[2],−1.35
CO [methanol],log P,[2],−0.69
"O=C(Nc1ccc([N+](=O)[O-])cc1Cl)c1cc(Cl)ccc1O [niclosamide, N-(2′-chloro-4′-nitrophenyl)-5-chlorosalicylamide]","ΔdisG, dissolution Gibbs free energy","[3]; 1-butanol, 298.15 K",-0.48423 kcal/mol
same,"ΔdisG, dissolution Gibbs free energy","[3]; 1-butanol, 303.15 K",-0.48341 kcal/mol
same,"ΔdisG, dissolution Gibbs free energy","[3]; 1-butanol, 308.15 K",-0.48255 kcal/mol
same,"ΔdisG, dissolution Gibbs free energy","[3]; 1-butanol, 313.15 K",-0.48176 kcal/mol
same,"ΔdisG, dissolution Gibbs free energy","[3]; 1-butanol, 318.15 K",-0.48088 kcal/mol
same,"ΔdisG, dissolution Gibbs free energy","[3]; 1-butanol, 323.15 K",-0.48009 kcal/mol
same,"ΔdisG, dissolution Gibbs free energy","[3]; 2-propanol, 298.15 K",-0.09434 kcal/mol
same,"ΔdisG, dissolution Gibbs free energy","[3]; 2-propanol, 303.15 K",-0.09015 kcal/mol
same,"ΔdisG, dissolution Gibbs free energy","[3]; 2-propanol, 308.15 K",-0.08597 kcal/mol
same,"ΔdisG, dissolution Gibbs free energy","[3]; 2-propanol, 313.15 K",-0.08179 kcal/mol
same,"ΔdisG, dissolution Gibbs free energy","[3]; 2-propanol, 318.15 K",-0.07763 kcal/mol
same,"ΔdisG, dissolution Gibbs free energy","[3]; 2-propanol, 323.15 K",-0.07345 kcal/mol
same,"ΔdisG, dissolution Gibbs free energy","[3]; DMSO, 298.15 K",0.1837 kcal/mol
same,"ΔdisG, dissolution Gibbs free energy","[3]; DMSO, 303.15 K",0.1905 kcal/mol
same,"ΔdisG, dissolution Gibbs free energy","[3]; DMSO, 308.15 K",0.1973 kcal/mol
same,"ΔdisG, dissolution Gibbs free energy","[3]; DMSO, 313.15 K",0.2041 kcal/mol
same,"ΔdisG, dissolution Gibbs free energy","[3]; DMSO, 318.15 K",0.2109 kcal/mol
same,"ΔdisG, dissolution Gibbs free energy","[3]; DMSO, 323.15 K",0.2177 kcal/mol
same,"ΔdisG, dissolution Gibbs free energy","[3]; Ethanol, 298.15 K",0.3086 kcal/mol
same,"ΔdisG, dissolution Gibbs free energy","[3]; Ethanol, 303.15 K",0.31637 kcal/mol
same,"ΔdisG, dissolution Gibbs free energy","[3]; Ethanol, 308.15 K",0.32414 kcal/mol
same,"ΔdisG, dissolution Gibbs free energy","[3]; Ethanol, 313.15 K",0.33191 kcal/mol
same,"ΔdisG, dissolution Gibbs free energy","[3]; Ethanol, 318.15 K",0.33967 kcal/mol
same,"ΔdisG, dissolution Gibbs free energy","[3]; Ethanol, 323.15 K",0.34744 kcal/mol
same,"ΔdisG, dissolution Gibbs free energy","[3]; Methanol, 298.15 K",1.3769 kcal/mol
same,"ΔdisG, dissolution Gibbs free energy","[3]; Methanol, 303.15 K",1.3941 kcal/mol
same,"ΔdisG, dissolution Gibbs free energy","[3]; Methanol, 308.15 K",1.4113 kcal/mol
same,"ΔdisG, dissolution Gibbs free energy","[3]; Methanol, 313.15 K",1.4285 kcal/mol
same,"ΔdisG, dissolution Gibbs free energy","[3]; Methanol, 318.15 K",1.4457 kcal/mol
same,"ΔdisG, dissolution Gibbs free energy","[3]; Methanol, 323.15 K",1.463 kcal/mol
same,"ΔdisG, dissolution Gibbs free energy","[3]; PEG-200, 298.15 K",-0.1837 kcal/mol
same,"ΔdisG, dissolution Gibbs free energy","[3]; PEG-200, 303.15 K",-0.1807 kcal/mol
same,"ΔdisG, dissolution Gibbs free energy","[3]; PEG-200, 308.15 K",-0.1777 kcal/mol
same,"ΔdisG, dissolution Gibbs free energy","[3]; PEG-200, 313.15 K",-0.1747 kcal/mol
same,"ΔdisG, dissolution Gibbs free energy","[3]; PEG-200, 318.15 K",-0.1717 kcal/mol
same,"ΔdisG, dissolution Gibbs free energy","[3]; PEG-200, 323.15 K",-0.1687 kcal/mol
same,"ΔdisG, dissolution Gibbs free energy","[3]; PEG-400, 298.15 K",-0.50012 kcal/mol
same,"ΔdisG, dissolution Gibbs free energy","[3]; PEG-400, 303.15 K",-0.50024 kcal/mol
same,"ΔdisG, dissolution Gibbs free energy","[3]; PEG-400, 308.15 K",-0.50038 kcal/mol
same,"ΔdisG, dissolution Gibbs free energy","[3]; PEG-400, 313.15 K",-0.50048 kcal/mol
same,"ΔdisG, dissolution Gibbs free energy","[3]; PEG-400, 318.15 K",-0.50067 kcal/mol
same,"ΔdisG, dissolution Gibbs free energy","[3]; PEG-400, 323.15 K",-0.50079 kcal/mol
same,"ΔdisG, dissolution Gibbs free energy","[3]; Water, 298.15 K",0.1407 kcal/mol
same,"ΔdisG, dissolution Gibbs free energy","[3]; Water, 303.15 K",0.1507 kcal/mol
same,"ΔdisG, dissolution Gibbs free energy","[3]; Water, 308.15 K",0.1608 kcal/mol
same,"ΔdisG, dissolution Gibbs free energy","[3]; Water, 313.15 K",0.1709 kcal/mol
same,"ΔdisG, dissolution Gibbs free energy","[3]; Water, 318.15 K",0.181 kcal/mol
same,"ΔdisG, dissolution Gibbs free energy","[3]; Water, 323.15 K",0.1911 kcal/mol
same,solubility,[1]; water,20.76 ± 0.099 µg/mL
same,lethal concentration in snails,snails,0.3 mg/L
same,"apoptosis inducer, concentration",MDA-MB-231,1–10 µM/L
same,IC50,MCF-7,1.06 µM
same,parasitic proliferation inhibitor MIC50,parasitic proliferation,200–250 nM/L
same,hepatitis C virus replication inhibitor,hepatitis C virus,0.16 µM/L
same,aqueous solubility,[4],6 to 20 µg/mL
